Source: ChEMBL document CHEMBL1148197, “Three new manzamine alkaloids from a common Indonesian sponge and their activity against infectious and tropical parasitic diseases” (J Nat Prod, 2004)
Converted amounts (≈) assume the structure as drawn. The source made the active and inactive calls. No cut-off for these calls is given here.

What was measured:
Vero [1] = test: Cytotoxicity against african green monkey Vero cells at 4.7 ug/mL; format: cell-based; settings: chlorocebus sabaeus
Staphylococcus aureus [2] = test: Antimicrobial activity against Staphylococcus aureus; format: functional, organism-based
Staphylococcus aureus [3] = test: Antibacterial activity against methicillin-resistant Staphylococcus aureus; format: functional, organism-based
Cryptococcus neoformans = test: […] activity against Cryptococcus neoformans; format: functional, organism-based
[4] = test system: Mycobacterium intracellulare; test: Antibacterial activity against Mycobacterium intracellular; format: functional, organism-based
[5] = test system: Human immunodeficiency virus 1; test: Antiviral activity against HIV1 infected in human PBMCs; format: functional, organism-based
[6] = test system: Mycobacterium tuberculosis; test: Antitubercular activity against Mycobacterium tuberculosis H37Rv; format: functional
Plasmodium falciparum [7] = test: Antimalarial activity against Plasmodium falciparum D6; format: functional, organism-based
Plasmodium falciparum [8] = test: Antimalarial activity against chloroquine-resistant Plasmodium falciparum W2; format: functional, organism-based
Leishmania donovani [9] = test: Antileishmanial activity against Leishmania donovani; format: functional, organism-based
Vero [10] = test: Cytotoxicity against african green monkey Vero cells; format: cell-based; settings: chlorocebus sabaeus
How it was run: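 Vero (African green monkey kidney) cell cytotoxicity, reported in µg/mL. Compounds without cytotoxicity were scored at a tested concentration of 4.7 µg/mL.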

Plasmodium falciparum [11] = test: Antimalarial activity against Plasmodium falciparum D6 at 5 ug/mL; format: functional, organism-based
Plasmodium falciparum [12] = test: Antimalarial activity against chloroquine-resistant Plasmodium falciparum W2 at 5 ug/mL; format: functional, organism-based
Leishmania donovani [13] = test: Antileishmanial activity against Leishmania donovani at 5 ug/mL; format: functional, organism-based

Structure (SMILES)	Activity (Vero [1])	Activity (Staphylococcus aureus [2])	Activity (Staphylococcus aureus [3])	Activity (Cryptococcus neoformans)	MIC [6]	IC90 (Leishmania donovani [9])	IC50 [4]	EC50 [5]	further results
[O-][N+]1=C(C2=C[C@@]3(O)CC/C=C\CCCCN4CC[C@@H]2[C@]2(CC5/C=C\CCCCN5[C@H]23)C4)c2[nH]c3ccccc3c2CC1 (stereo partly specified)	Non-toxic	inactive	inactive	inactive					Activity [4]: inactive; Activity [5]: inactive
[O-][n+]1ccc2c([nH]c3ccccc32)c1C1=C[C@@]2(O)CC/C=C\CCCCN3CC[C@@H]1[C@]1(C[C@@H]4/C=C\CCCCN4[C@H]12)C3					3.9 µg/mL (≈ 6.91 µM)	3.8 µg/mL (≈ 6.73 µM)	0.2 µg/mL (≈ 0.354 µM)		IC50 (Plasmodium falciparum [7]): 0.011 µg/mL (≈ 0.0195 µM); IC50 (Plasmodium falciparum [8]): 0.013 µg/mL (≈ 0.023 µM); IC50 (Leishmania donovani [9]): 1.1 µg/mL (≈ 1.95 µM); Activity (Vero [10]): 4.2 µg/mL; IC50 (Staphylococcus aureus [2]): 0.5 µg/mL (≈ 0.885 µM); IC50 (Staphylococcus aureus [3]): 0.4 µg/mL (≈ 0.708 µM); IC50 (Cryptococcus neoformans): 1 µg/mL (≈ 1.77 µM)
O=C1CCCN2[C@@H]3[C@@]45CN6CCCC/C=C\CC[C@@]3(C=C(c3nccc7c3[nH]c3ccccc37)[C@@H]4CC6)O[C@]2(CC1)C5	Non-toxic	inactive	inactive	inactive					IC50 (Plasmodium falciparum [7]): 1.6 µg/mL (≈ 2.84 µM); IC50 (Plasmodium falciparum [8]): 3.7 µg/mL (≈ 6.57 µM); Activity (Plasmodium falciparum [11]): inactive; Activity (Plasmodium falciparum [12]): inactive; Activity (Leishmania donovani [13]): inactive; Activity [4]: inactive
O=C1CCCN2[C@@H](CC1)C[C@]13CN4CCCC/C=C\CC[C@](O)(C=C(c5nccc6c5[nH]c5ccc(O)cc56)[C@@H]1CC4)[C@H]23									Activity (Vero [10]): 4.3 µg/mL
Oc1cccc2c1[nH]c1c(C3=C[C@@]4(O)CC/C=C\CCCCN5CC[C@@H]3[C@]3(CC6/C=C\CCCCN6[C@H]34)C5)nccc12 (stereo partly specified)						11 µg/mL (≈ 19.5 µM)		0.59 µM	Activity (Vero [10]): 1.1 µg/mL
O[C@]12C=C(c3nccc4c3[nH]c3ccccc34)C3CCN(CCCC/C=C\CC1)C[C@@]31C[C@]34CC[C@H](CCCN3[C@H]12)O4 (stereo partly specified) [6-Deoxymanzamine X]					1.8 µg/mL (≈ 3.19 µM)		6.25 µg/mL (≈ 11.1 µM)		Activity (Vero [10]): 4.7 µg/mL; IC50 (Staphylococcus aureus [2]): 1.5 µg/mL (≈ 2.66 µM); IC50 (Staphylococcus aureus [3]): 1.5 µg/mL (≈ 2.66 µM); IC50 (Cryptococcus neoformans): 2 µg/mL (≈ 3.54 µM)
C[C@@H]1[C@H](O)[C@@H](C)/C=C/C=C/C=C/C=C/C=C/C=C/C=C/[C@H](O[C@@H]2O[C@H](C)[C@@H](O)[C@H](N)[C@@H]2O)C[C@@H]2O[C@](O)(C[C@@H](O)C[C@@H](O)[C@H](O)CC[C@@H](O)C[C@@H](O)CC(=O)O[C@H]1C)C[C@H](O)[C@H]2C(=O)O [AMPHOTERICIN B]						0.15 µg/mL (≈ 0.162 µM)			
O=CC1=C[C@@]2(O)CC/C=C\CCCCN3CC[C@@H]1[C@]1(C[C@@H]4/C=C\CCCCN4[C@H]12)C3 [IRCINAL]	Non-toxic	inactive	inactive	inactive	30.2 µg/mL (≈ 73.6 µM)	8.5 µg/mL (≈ 20.7 µM)	50 µg/mL (≈ 122 µM)	6.8 µM	IC50 (Leishmania donovani [9]): 4.6 µg/mL (≈ 11.2 µM); Activity (Plasmodium falciparum [11]): inactive; Activity (Plasmodium falciparum [12]): inactive
OC1=C[C@@]2(O)CC/C=C\CCCCN3CC[C@@H]1[C@]1(C[C@@H]4/C=C\CCCCN4[C@H]12)C3 [IRCINOL A]	Non-toxic	inactive		inactive	1.9 µg/mL (≈ 4.77 µM)	0.7 µg/mL (≈ 1.76 µM)	50 µg/mL (≈ 125 µM)	4.3 µM	IC50 (Plasmodium falciparum [7]): 2.4 µg/mL (≈ 6.02 µM); IC50 (Plasmodium falciparum [8]): 3.1 µg/mL (≈ 7.78 µM); IC50 (Staphylococcus aureus [3]): 30 µg/mL (≈ 75.3 µM)
O[C@]12C=C(c3nccc4c3[nH]c3ccccc34)[C@@H]3CCN(CCCC/C=C\CC1)C[C@@]31C[C@@H]3/C=C\CCCCN3[C@H]12 [MANZAMINE A]						1.8 µg/mL (≈ 3.28 µM)		4.2 µM	Activity (Vero [10]): 1.2 µg/mL
O=C1CCCN2[C@@H](CC1)C[C@]13CN4CCCC/C=C\CC[C@](O)(C=C(c5nccc6c5[nH]c5ccccc56)C1CC4)[C@H]23 (stereo partly specified) [MANZAMINE E]	Non-toxic	inactive	inactive	inactive		6.8 µg/mL (≈ 12 µM)		13.1 µM	
O=C1CCCN2[C@@H](CC1)C[C@]13CN4CCCC/C=C\CC[C@](O)(C=C(c5nccc6c5[nH]c5c(O)cccc56)C1CC4)[C@H]23 (stereo partly specified) [MANZAMINE F]	Non-toxic	inactive	inactive			7 µg/mL (≈ 12.1 µM)		7.3 µM	
O[C@]12C=C(c3nccc4c3[nH]c3ccccc34)[C@@H]3CCN(CCCC/C=C\CC1)C[C@@]31CC/C=C\CCCCN[C@H]12 [MANZAMINE J]	Non-toxic	inactive	inactive	inactive	1.7 µg/mL (≈ 3.09 µM)	45 µg/mL (≈ 81.7 µM)	15 µg/mL (≈ 27.2 µM)		IC50 (Plasmodium falciparum [7]): 1.3 µg/mL (≈ 2.36 µM); IC50 (Plasmodium falciparum [8]): 0.75 µg/mL (≈ 1.36 µM); IC50 (Leishmania donovani [9]): 25 µg/mL (≈ 45.4 µM)
Oc1ccc2[nH]c3c(C4=C[C@@]5(O)CC/C=C\CCCCN6CC[C@@H]4[C@@]4(C6)C[C@@]67CC[C@@H](CCCN6[C@H]45)O7)nccc3c2c1 [MANZAMINE X]	Non-toxic						1.5 µg/mL (≈ 2.58 µM)	2.3 µM	IC50 (Staphylococcus aureus [2]): 1 µg/mL (≈ 1.72 µM); IC50 (Staphylococcus aureus [3]): 0.75 µg/mL (≈ 1.29 µM); IC50 (Cryptococcus neoformans): 3 µg/mL (≈ 5.17 µM)
O[C@@H]1CCCN2CC[C@@H]1O[C@@]13CC[C@@H](OC[C@]45CN6CCCC/C=C\CC[C@](O)(C=C(c7nccc8c7[nH]c7ccccc78)[C@@H]4CC6)[C@H]25)[C@@H](O)CCN1[C@@H]1[C@]2(CN4CCCC/C=C\CC[C@]1(O)C=C(c1nccc5c1[nH]c1ccccc15)[C@@H]2CC4)C3 [NEO-KAULUAMINE]	Non-toxic	inactive	inactive		2 µg/mL (≈ 1.72 µM)	8.2 µg/mL (≈ 7.05 µM)	3 µg/mL (≈ 2.58 µM)	2.3 µM	IC50 (Plasmodium falciparum [7]): 1.7 µg/mL (≈ 1.46 µM); IC50 (Plasmodium falciparum [8]): 2.8 µg/mL (≈ 2.41 µM); IC50 (Leishmania donovani [9]): 4.2 µg/mL (≈ 3.61 µM); IC50 (Cryptococcus neoformans): 3 µg/mL (≈ 2.58 µM)
N=C(N)c1ccc(OCCCCCOc2ccc(C(=N)N)cc2)cc1 [PENTAMIDINE]						10 µg/mL (≈ 29.4 µM)			
CO[C@H]1/C=C/O[C@@]2(C)Oc3c(C)c(O)c4c(O)c(c(/C=N/N5CCN(C)CC5)c(O)c4c3C2=O)NC(=O)/C(C)=C\C=C\[C@H](C)[C@H](O)[C@@H](C)[C@@H](O)[C@@H](C)[C@H](OC(C)=O)[C@@H]1C [RIFAMPIN]					0.5 µg/mL (≈ 0.608 µM)				
